Measured values collected from several papers.
Lines come from different studies, so protocols differ.
Effect on: metabolic stability
Host: human
Matrix: liver microsomes

Structure (SMILES) | tested at | pH | microsomal CLint [µL/min/mg]
NCCCOCC(=O)N1CCC[C@H](C(=O)NCc2nc(-c3ccc(C4CC4)cc3)cs2)C1 | 0.5 µM | – | 11
CCS(=O)(=O)N1CCC2(CC1)NC(=O)N(c1ccc(F)c(C(F)(F)F)c1)C2=O | – | – | < 7
CONC(=O)N1CCC[C@H](C(=O)NCc2nc(-c3ccccc3)cs2)C1 | 0.5 µM | – | 7.3
CC1(C)NC(=O)N(c2ccc(F)c(CC(F)(F)F)c2)C1=O | – | – | < 7
CN(CC(=O)Nc1ccc(N(C)c2ccc(Cl)c(F)c2)cc1)c1ccccc1N1CCCC1=O | – | – | 218
CC(C)NCCOCC(=O)N1CCC[C@H](C(=O)NCc2nc(-c3ccc(C(F)(F)F)cc3)cs2)C1 | 0.5 µM | – | 13
Cc1ccc(Oc2ccc(NC(=O)CNc3ccccc3-n3cncn3)cc2)cc1 | – | – | 98
CCN(CC)CCNC(=O)c1c(C)[nH]c(/C=C2\C(=O)Nc3ccc(F)cc32)c1C | 1 µM | pH 7.4 | 25.6
Cc1ccc(C(C)(C)c2ccc(NC(=O)CN(C)c3ccccc3N3CCCC3=O)cc2)cc1 | – | – | 263
O=c1c2cc(F)c(Oc3ccc(OC(F)(F)F)cc3)cc2[nH]c2cc(Cl)cc(F)c12 | 1 µM | pH 7.4 | 2.63
CCOCC(=O)N1CCC[C@H](C(=O)NCc2nc(-c3ccc(-n4cccn4)cc3)cs2)C1 | 0.5 µM | – | 64
CN1CCC(Oc2ccc3c(=O)c4c(F)cc(Cl)cc4[nH]c3c2)CC1 | 1 µM | pH 7.4 | 24.9
N#Cc1ccc(-c2csc(CNC(=O)[C@H]3CCCN(C(=O)COC4CC4)C3)n2)cc1 | 0.5 µM | – | 49
O=c1c2c([nH]c3cc(Oc4ccc(OC(F)(F)F)cc4)ccc13)CCCC2 | 1 µM | pH 7.4 | 51.8
Cc1[nH]c(C)c(S(=O)(=O)Nc2ccc(C(F)(F)F)c(Cl)c2Cl)c1C(=O)N1CCC(F)(F)C1 | – | – | 7.4
COc1ccc(Oc2ccc3c(=O)c4c(F)cc(Cl)cc4[nH]c3c2)cc1 | 1 µM | pH 7.4 | 12.3
O=C1NC2(CCS(=O)(=O)CC2)C(=O)N1c1ccc(F)c(C(F)(F)F)c1 | – | – | < 7
O=c1c2ccc(OCc3ccc(OC(F)(F)F)cc3)cc2[nH]c2cc(Cl)cc(F)c12 | 1 µM | pH 7.4 | 14.9
COc1cnc(Nc2cnnc3ccc(-c4ccc(N5CCN(C)CC5)cc4)cc23)nc1 | – | – | 93
O=c1c2ccc(OCc3cccc(OC(F)(F)F)c3)cc2[nH]c2cc(Cl)cc(F)c12 | 1 µM | pH 7.4 | 16.1
Cc1ccc(-c2csc(CNC(=O)[C@H]3CCCN(C(=O)COCCF)[C@H]3C)n2)cn1 | 0.5 µM | – | 5.1
